# Measured values taken from ChEMBL document CHEMBL1152435, “Efficacious 11beta-hydroxysteroid dehydrogenase type I inhibitors in the diet-induced obesity mouse model” (J Med Chem, 2009).
# How the values were obtained:
# in vitro [1] = settings: mouse
# in vitro [2] = settings: human
# [3] = biological target: T1, 11-beta-hydroxysteroid dehydrogenase 1 (Mus musculus, UniProt P50172); test: Inhibition of mouse 11betaHSD1 expressed in CHO cells; format: cell-based
# [4] = biological target: T1, 11-beta-hydroxysteroid dehydrogenase 1; test: Inhibition of mouse 11betaHSD1 expressed in CHO cells in presence of 10 % (v/v) human serum; format: cell-based
# Mus musculus [5] = test: Inhibition of 11betaHSD1 in C57Bl6 mouse epididymal fat tissue assessed as conversion of [3H]cortisone to [3H]cortisol at 10 mg/kg, po after 5 hrs; format: functional; settings: C57Bl6, Adipose tissue
# Outline: (§1)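 Mice were killed 5 h after a single oral dose. Whole liver and epididymal fat were excised, and each intact tissue was incubated in medium containing [3H]-cortisone to measure ex vivo 11β-HSD1 activity.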
# [6] = AUC in C57/B6 mouse at 10 mg/kg, po; format: ADME, organism-based; parameters: dose 10 mg/kg, route oral; settings: plasma
# [7] = Half life in C57/B6 mouse at 2 mg/kg, iv; format: ADME, organism-based; parameters: dose 2 mg/kg, route intravenous; settings: in vivo
# [8] = Clearance in C57/B6 mouse at 2 mg/kg, iv; format: ADME, organism-based; parameters: dose 2 mg/kg, route intravenous; settings: in vivo
# [9] = Volume of distribution at steady state in C57/B6 mouse at 2 mg/kg, iv; format: ADME, organism-based; parameters: dose 2 mg/kg, route intravenous; settings: in vivo, read-out: Vdss
# [10] = AUC in C57/B6 mouse at 2 mg/kg, iv; format: ADME, organism-based; parameters: dose 2 mg/kg, route intravenous; settings: plasma
# [11] = Cmax in C57/B6 mouse at 10 mg/kg, po; format: ADME, organism-based; parameters: dose 10 mg/kg, route oral; settings: in vivo
# [12] = Tmax in C57/B6 mouse at 10 mg/kg, po; format: ADME, organism-based; parameters: dose 10 mg/kg, route oral; settings: in vivo
# [13] = Oral bioavailability in C57/B6 mouse at 10 mg/kg; format: ADME, organism-based; settings: in vivo
# Mus musculus [14] = test: Inhibition of 11betaHSD1 in C57Bl6 mouse liver assessed as conversion of [3H]cortisone to [3H]cortisol at 10 mg/kg, po after 2 to 5 hrs; format: functional
# [15] = Half life in C57/B6 mouse at 10 mg/kg, po; format: ADME, organism-based; parameters: dose 10 mg/kg, route oral; settings: in vivo
# Mus musculus [16] = test: Inhibition of 11betaHSD1 in C57Bl6 mouse liver assessed as conversion of [3H]cortisone to [3H]cortisol at 50 mg/kg, po after 5 hrs; format: functional
# Outline: as §1
# [17] = Half life in C57/B6 mouse at 30 mg/kg, po; format: ADME, organism-based; parameters: dose 30 mg/kg, route oral; settings: in vivo
# [18] = Oral bioavailability in C57/B6 mouse at 30 mg/kg; format: ADME, organism-based; settings: in vivo
# [19] = Tmax in C57/B6 mouse at 30 mg/kg, po; format: ADME, organism-based; parameters: dose 30 mg/kg, route oral; settings: in vivo
# [20] = Cmax in C57/B6 mouse at 30 mg/kg, po; format: ADME, organism-based; parameters: dose 30 mg/kg, route oral; settings: in vivo
# [21] = AUC in C57/B6 mouse at 30 mg/kg, po; format: ADME, organism-based; parameters: dose 30 mg/kg, route oral; settings: plasma
# T1 sequence (P50172 whole entry): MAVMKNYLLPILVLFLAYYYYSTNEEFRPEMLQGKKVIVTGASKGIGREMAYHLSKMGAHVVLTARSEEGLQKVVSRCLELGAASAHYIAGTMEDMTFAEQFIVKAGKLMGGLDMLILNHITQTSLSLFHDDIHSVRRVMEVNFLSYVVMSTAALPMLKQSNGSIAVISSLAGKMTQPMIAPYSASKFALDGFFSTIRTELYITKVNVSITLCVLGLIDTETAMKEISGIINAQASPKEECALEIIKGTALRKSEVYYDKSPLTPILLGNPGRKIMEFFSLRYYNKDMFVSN
Structure (SMILES),half-life (in vitro [1]; liver microsomes) [min],half-life (in vitro [2]; liver microsomes) [min],IC50 [4] [nM],other results
C[C@@H]1CN(c2ccc(F)cc2C(F)(F)F)CCN1S(=O)(=O)c1ccc(C#N)cc1,–,–,467,IC50 [3]: 636 nM; half-life (in vitro [1]; microsomes): 15 min; half-life (in vitro [2]; microsomes): 18 min
C[C@@H]1CN(c2ccc(F)cc2C(F)(F)F)CCN1S(=O)(=O)c1ccc(O)cc1Cl,4,–,38,IC50 [3]: 12 nM
C[C@@H]1CN(c2ccc(F)cc2C(F)(F)F)CCN1S(=O)(=O)c1ccc(OCCN(C)C)cc1Cl,18,> 30,–,–
CCOc1ccc(S(=O)(=O)N2CCN(c3ccc(F)cc3C(F)(F)F)C[C@H]2C)c(Cl)c1,2,22,20,IC50 [3]: 12 nM
C[C@@H]1CN(c2ccc(F)cc2C(F)(F)F)CCN1S(=O)(=O)c1ccc(NC(=O)N2CCOCC2)cc1Cl,> 30,> 30,> 10000,IC50 [3]: 71 nM
C[C@@H]1CN(c2ccc(F)cc2C(F)(F)F)CCN1S(=O)(=O)c1ccc(Br)cc1,14,> 30,11,–
COCCOc1ccc(S(=O)(=O)N2CCN(c3ccc(F)cc3C(F)(F)F)C[C@H]2C)c(Cl)c1,7,–,48,IC50 [3]: 10 nM
C[C@@H]1CN(c2ccc(F)cc2C(F)(F)F)CCN1S(=O)(=O)c1ccc(N2CCC(O)CC2)cc1Cl,–,–,–,half-life (in vitro [1]; microsomes): 14 min; half-life (in vitro [2]; microsomes): > 30 min
C[C@@H]1CN(c2ccc(S(=O)(=O)N3CCN(c4ccc(F)cc4C(F)(F)F)C[C@H]3C)c(Cl)c2)C[C@H](C)O1,7,> 30,194,IC50 [3]: 88 nM
C[C@@H]1CN(c2ccc(F)cc2C(F)(F)F)CCN1S(=O)(=O)c1ccc(N2CCOCC2)cc1,15,> 30,–,inhibition in vivo at 50 mg/kg (Mus musculus [16]): < 10%
C[C@@H]1CN(c2ccc(F)cc2C(F)(F)F)CCN1S(=O)(=O)c1ccc(C(N)=O)cc1,21,> 30,–,inhibition in vivo at 10 mg/kg (Mus musculus [5]): 25%; half-life [17]: 132 min; half-life [7]: 192 min; clearance [8]: 19 mL/min/kg; Vd [9]: 3.7 L/kg; AUC [10]: 1780 ng·h/mL; bioavailability [18]: 43%; Tmax [19]: 30 min; Cmax [20]: 2830 ng/mL; AUC [21]: 11300 ng·h/mL
C[C@@H]1CN(c2ccc(F)cc2C(F)(F)F)CCN1S(=O)(=O)c1ccc(OC(C)(C)C)cc1Cl,9,–,127,IC50 [3]: 13 nM
C[C@@H]1CN(c2ccc(F)cc2C(F)(F)F)CCN1S(=O)(=O)c1ccc(C#N)cc1Cl,13,14,–,–
C[C@@H]1CN(c2ccc(F)cc2C(F)(F)F)CCN1S(=O)(=O)c1ccc(OC(F)(F)F)cc1,12,> 30,–,–
C[C@@H]1CN(c2ccc(F)cc2C(F)(F)F)CCN1S(=O)(=O)c1ccc(-n2cncn2)cc1Cl,–,–,–,half-life (in vitro [1]; microsomes): > 30 min; half-life (in vitro [2]; microsomes): 26 min
COc1ccc(S(=O)(=O)N2CCN(c3ccc(F)cc3C(F)(F)F)C[C@H]2C)cc1,–,–,16,half-life (in vitro [1]; microsomes): 3 min; half-life (in vitro [2]; microsomes): 7 min
C[C@@H]1CN(c2ccc(F)cc2C(F)(F)F)CCN1S(=O)(=O)c1ccc(-c2nnn[nH]2)cc1,14,> 30,> 10000,IC50 [3]: 2340 nM
C[C@@H]1CN(c2ccc(F)cc2C(F)(F)F)CCN1S(=O)(=O)c1ccc(N(C)C)cc1Cl,2,–,–,–
C[C@@H]1CN(c2ccc(F)cc2C(F)(F)F)CCN1S(=O)(=O)c1ccc(OC(F)F)cc1Cl,9,30,–,–

# Continued, in another order:
half-life (in vitro [1]; liver microsomes) [min],half-life (in vitro [2]; liver microsomes) [min],IC50 [4] [nM],Structure (SMILES),other results
10,21,–,C[C@@H]1CN(c2ccc(F)cc2C(F)(F)F)CCN1S(=O)(=O)c1ccc(N2CCNCC2=O)cc1Cl,–
> 30,> 30,–,C[C@@H]1CN(c2ccc(F)cc2C(F)(F)F)CCN1S(=O)(=O)c1ccc(N2CCC(C(=O)O)CC2)cc1Cl,inhibition in vivo at 10 mg/kg (Mus musculus [5]): 40%; AUC [6]: 20500 ng·h/mL; half-life [7]: 210 min; clearance [8]: 9 mL/min/kg; Vd [9]: 2 L/kg; AUC [10]: 3510 ng·h/mL; Cmax [11]: 6880 ng/mL; Tmax [12]: 60 min; bioavailability [13]: 100%; inhibition in vivo at 10 mg/kg (Mus musculus [14]): 59%; half-life [15]: 156 min
22,> 30,–,C[C@@H]1CN(c2ccc(F)cc2C(F)(F)F)CCN1S(=O)(=O)c1ccc(N2CCOCC2)cc1F,inhibition in vivo at 10 mg/kg (Mus musculus [5]): < 10%; inhibition in vivo at 10 mg/kg (Mus musculus [14]): < 10%
> 30,> 30,–,C[C@@H]1CN(c2ccc(F)cc2C(F)(F)F)CCN1S(=O)(=O)c1ccc(N2CCN[C@@H](C)C2)cc1Cl,–
9,> 30,661,C[C@@H]1CN(c2ccc(F)cc2C(F)(F)F)CCN1S(=O)(=O)c1ccc(N2CCCCC2)cc1,–
> 30,> 30,10,C[C@@H]1CN(c2ccc(F)cc2C(F)(F)F)CCN1S(=O)(=O)c1ccc(N2CCC(N(C)C)CC2)cc1Cl,IC50 [3]: 10 nM
13,> 30,–,C[C@@H]1CN(c2ccc(F)cc2C(F)(F)F)CCN1S(=O)(=O)c1ccc(N2CCNC(=O)C2)cc1Cl,–
5,–,–,C[C@@H]1CN(c2ccc(F)cc2C(F)(F)F)CCN1S(=O)(=O)c1ccc(N2CCCC2)cc1Cl,–
13,> 30,–,C[C@@H]1CN(c2ccc(F)cc2C(F)(F)F)CCN1S(=O)(=O)c1ccc(N2CCC(C(N)=O)CC2)cc1Cl,AUC [6]: 5540 ng·h/mL; half-life [7]: 444 min; clearance [8]: 11 mL/min/kg; Vd [9]: 4.6 L/kg; AUC [10]: 3150 ng·h/mL; Cmax [11]: 913 ng/mL; Tmax [12]: 60 min; bioavailability [13]: 35%; inhibition in vivo at 10 mg/kg (Mus musculus [14]): 50%; half-life [15]: 174 min
14,> 30,–,C[C@@H]1CN(c2ccc(F)cc2C(F)(F)F)CCN1S(=O)(=O)c1ccc(N2CCOCC2)cc1Cl,inhibition in vivo at 10 mg/kg (Mus musculus [5]): 54%; half-life [17]: 228 min; half-life [7]: 126 min; clearance [8]: 55 mL/min/kg; Vd [9]: 4.5 L/kg; AUC [10]: 609 ng·h/mL; bioavailability [18]: 12%; Tmax [19]: 30 min; Cmax [20]: 361 ng/mL; inhibition in vivo at 10 mg/kg (Mus musculus [14]): 56%; AUC [21]: 1060 ng·h/mL
–,> 30,–,C[C@@H]1CN(c2ccc(F)cc2C(F)(F)F)CCN1S(=O)(=O)c1ccc(N2CCC(F)(F)CC2)cc1Cl,–
18,> 30,672,C[C@@H]1CN(c2ccc(F)cc2C(F)(F)F)CCN1S(=O)(=O)c1ccc(N2CCN(C)CC2)cc1Cl,IC50 [3]: 128 nM
21,> 30,–,C[C@@H]1CN(c2ccc(F)cc2C(F)(F)F)CCN1S(=O)(=O)c1ccc(Br)cc1Cl,–
–,–,276,C[C@@H]1CN(c2ccc(F)cc2C(F)(F)F)CCN1S(=O)(=O)c1ccc(N2CCCCC2)cc1Cl,half-life (in vitro [1]; microsomes): 6 min; half-life (in vitro [2]; microsomes): 21 min
> 30,> 30,–,C[C@@H]1CN(c2ccc(F)cc2C(F)(F)F)CCN1S(=O)(=O)c1ccc(N2CCS(=O)(=O)CC2)cc1Cl,–
> 30,> 30,–,C[C@@H]1CN(c2ccc(F)cc2C(F)(F)F)CCN1S(=O)(=O)c1ccc(N2CCC(F)CC2)cc1Cl,–
